Assay [1] has as its system HT-1080. In words: Antiinvasive activity in human HT1080 cells assessed as number of cells migrated at 0.1 uM after 24 hrs by Boyden chamber invasion assay. The assay is classed as functional. The settings on record: in the assay text read “after 48 hrs” for “after 24 hrs”. The procedure, abridged: (§1)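 HT 1080 cells, harvested at 70–80% confluence, were seeded at 6×10⁴ cells per filter in serum-free DMEM with BSA. Transwell filters were coated with human placental type IV collagen. Chambers were incubated 48 h at 37 °C, with media renewed at 24 h. Lower-surface cells were fixed, Giemsa-stained and counted by light microscopy. Results are % of untreated control migration, mean ± s.d., n=3.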

Assay [2] concerns HT-1080. The experiment in a line: Antiinvasive activity in human HT1080 cells assessed as number of cells migrated at 10 uM after 24 hrs by Boyden chamber invasion assay. The assay is classed as functional. The settings on record: in the assay text read “after 48 hrs” for “after 24 hrs”. The procedure, abridged: as §1
Assay [3] relates to HT-1080. The experiment in a line: Antiinvasive activity in human HT1080 cells assessed as number of cells migrated at 1 uM after 48 hrs by Boyden chamber invasion assay.
The test system of assay [4] is HT-1080. The experiment in a line: Antiinvasive activity in human HT1080 cells assessed as number of cells migrated at 10 uM after 48 hrs by Boyden chamber invasion assay.
Assay [5] concerns HT-1080. In words: Antiinvasive activity in human HT1080 cells assessed as number of cells migrated at 0.1 uM after 48 hrs by Boyden chamber invasion assay.

For the compound `O=C(Oc1cccc(Cl)c1)c1cc2ccccc2oc1=O`, the figures for the Activity with HT-1080 [1] and in the assay with HT-1080 [2] were 52.4% and 35.65%, respectively. The Cells migrated with HT-1080 [3] was found to be 45.5%.
As for `CC(=O)OCc1ccc2oc(=O)c(C(=O)Oc3cccc(Cl)c3)cc2c1`, the Activity in the assay with HT-1080 [1] amounted to 95.2%; in the assay with HT-1080 [2] it was 6.17%. Besides, the Cells migrated in the assay with HT-1080 [3] is 49.11%.
For `O=C(Oc1cccc(Cl)c1)c1cc2cc(CCl)ccc2oc1=O` the same measures were 98.35%, 67% and 79.76%.
As to `Cc1ccc2oc(=O)c(C(=O)Oc3cccc(Cl)c3)cc2c1`, the Activity was 81.5% with HT-1080 [1] and 27.62% in the assay on HT-1080 [2]. Moreover, the Cells migrated with HT-1080 [3] is 52.49%.
With `CC(=O)NCc1ccc2oc(=O)c(C(=O)Oc3ccccc3)cc2c1`, the Cells migrated with HT-1080 [3] is reported as 63.45%.
On to `CC(=O)OCc1ccc2oc(=O)c(C(=O)N(C)c3ccccc3Cl)cc2c1`, for which the Cells migrated with HT-1080 [3] came out at 62.78%.
The same measure, in the same setting: the figure for `CC(=O)OCc1ccc2oc(=O)c(C(=O)N(C)c3cccc(Cl)c3)cc2c1` is 82.56%.
Regarding `CCC(=O)OCc1ccc2oc(=O)c(C(=O)Oc3cccc(Br)c3)cc2c1`, the Activity in the assay with HT-1080 [1] is 84.36%; with HT-1080 [2], 21.32%. Also, the Cells migrated with HT-1080 [3] was determined as 40.23%.
With `CCCC(=O)OCc1ccc2oc(=O)c(C(=O)Oc3cccc(Br)c3)cc2c1`, the results for the Activity with HT-1080 [1] and with HT-1080 [4] were 88.55% and 24.67%, respectively. Also, in the assay on HT-1080 [3], the Cells migrated is given as 50.47%.
`CC(=O)OCc1ccc2oc(=O)c(C(=O)Sc3cccc(Cl)c3)cc2c1`: the values for the Activity in the assay with HT-1080 [1] and with HT-1080 [2] were 76.54% and 61.86%, respectively. Besides, the Cells migrated with HT-1080 [3] was 65.84%.
For the compound `CC(=O)OCc1ccc2oc(=O)c(C(=O)Sc3cccc(Br)c3)cc2c1`, the Activity is listed as 79.58% in the assay on HT-1080 [1] and 67.84% with HT-1080 [2]. Besides, the Cells migrated with HT-1080 [3] is on record as 70.86%.
For `CC(=O)OCc1ccc2oc(=O)c(C(=O)Nc3cccc(Cl)c3)cc2c1` the same measures were 79.55%, 42.75% and 66.85%.
As to `O=C1NC(=O)C(c2ccc(-c3ccccc3)cc2)(N2CCN(c3ccc([N+](=O)[O-])cc3)CC2)C(=O)N1`, the Cells migrated with HT-1080 [3] is 41.6%.
In the case of `Cl.NCc1ccc2oc(=O)c(C(=O)Oc3cccc(F)c3)cc2c1`, the Cells migrated in the assay on HT-1080 [3] is 45.25%.
With `CC(C)(C)C(=O)OCc1ccc2oc(=O)c(C(=O)Oc3cccc(Br)c3)cc2c1`, the values for the Activity in the assay with HT-1080 [2] and in the assay with HT-1080 [5] were 23.64% and 65.24%, respectively. For the same compound, the Cells migrated in the assay with HT-1080 [3] stood at 48.21%.
As for `O=C(Oc1ccccc1)c1cc2cc([N+](=O)[O-])ccc2oc1=O`, the Cells migrated in the assay on HT-1080 [3] is 76.68%.
For the compound `O=C(Oc1cccc(F)c1)c1cc2cc([N+](=O)[O-])ccc2oc1=O`, the Cells migrated in the assay on HT-1080 [3] is on record as 53.56%.
With `O=C(Oc1cccc(Cl)c1)c1cc2cc([N+](=O)[O-])ccc2oc1=O`, the Cells migrated in the assay with HT-1080 [3] amounted to 65.78%.
With `CC(=O)NCc1ccc2oc(=O)c(C(=O)Oc3cccc(Br)c3)cc2c1`, the Activity turned out to be 34.38% in the assay with HT-1080 [1] and 27.14% with HT-1080 [2]. In the assay on HT-1080 [3], the Cells migrated is listed as 36.94%.
For `CC(=O)NCc1ccc2oc(=O)c(C(=O)Oc3cccc(I)c3)cc2c1`, the Cells migrated in the assay on HT-1080 [3] came to 23.47%.
The same measure, in the same setting: the figure for `CC(=O)NCc1ccc2oc(=O)c(C(=O)Oc3cccc(Cl)c3)cc2c1` is 36.58%.
For `CC(=O)OCc1ccc2oc(=O)c(C(=O)Oc3cccc(Br)c3)cc2c1`, the Activity with HT-1080 [1] was 39.47%; in the assay on HT-1080 [2], 11.77%. The Cells migrated in the assay on HT-1080 [3] stood at 21.81%.
On to `CC(C)CC(C(=O)N(C)C(Cc1ccccc1)C(=O)O)C(CSc1ccccc1)C(=O)NO` (configuration not stated), for which, in the assay with HT-1080 [3], the Cells migrated is given as 38.45%.
Consider `CCCCC(=O)OCc1ccc2oc(=O)c(C(=O)Oc3cccc(Br)c3)cc2c1`, for which the Activity in the assay with HT-1080 [1] is 92.36%; in the assay on HT-1080 [2] it was 32.26%. In the assay on HT-1080 [3], the Cells migrated is recorded as 63.25%.
Regarding `CCCCCCC(=O)OCc1ccc2oc(=O)c(C(=O)Oc3cccc(Br)c3)cc2c1`, the Activity is reported as 89.36% with HT-1080 [1] and 35.96% in the assay with HT-1080 [2]. Moreover, the Cells migrated in the assay on HT-1080 [3] was 55.56%.
For `Cl.NCc1ccc2oc(=O)c(C(=O)Oc3cccc(Br)c3)cc2c1` the same measures were 88.26%, 63.58% and 79.25%.
Regarding `O=C(Oc1cccc(Br)c1)c1cc2cc([N+](=O)[O-])ccc2oc1=O`, in the assay on HT-1080 [3], the Cells migrated was determined as 35.22%.
Still for that read-out and setting: with `Cl.NCc1ccc2oc(=O)c(C(=O)Oc3ccccc3)cc2c1` the figure was 85.53%; with `CC(=O)NCc1ccc2oc(=O)c(C(=O)Oc3cccc(F)c3)cc2c1`, 65.58%.
Still for that read-out and setting: with `CC(=O)OCc1ccc2oc(=O)c(C(=O)N(C)c3ccc(Cl)cc3)cc2c1` the figure was 98.56%.
The same measure, in the same setting: the figure for `Cl.NCc1ccc2oc(=O)c(C(=O)Oc3cccc(Cl)c3)cc2c1` is 86.56%; for `Cl.NCc1ccc2oc(=O)c(C(=O)Oc3cccc(I)c3)cc2c1` it is 25.34%.
As for `CC(=O)OCc1ccc2oc(=O)c(C(=O)Sc3ccccc3)cc2c1`, the Activity was 89.45% with HT-1080 [1] and 73.84% with HT-1080 [2]. Moreover, the Cells migrated with HT-1080 [3] came to 83.45%.
As to `O=C(Oc1cccc(I)c1)c1cc2cc([N+](=O)[O-])ccc2oc1=O`, the Cells migrated with HT-1080 [3] worked out at 63.58%.
For the compound `CC(C)C(=O)OCc1ccc2oc(=O)c(C(=O)Oc3cccc(Br)c3)cc2c1`, the Activity amounted to 54.36% in the assay with HT-1080 [1] and 21.07% in the assay with HT-1080 [2]. Besides, in the assay with HT-1080 [3], the Cells migrated was determined as 37.8%.
For `CCCCCC(=O)OCc1ccc2oc(=O)c(C(=O)Oc3cccc(Br)c3)cc2c1` the same measures were 94.25%, 33.94% and 59.32%.

Source of the values: ChEMBL document CHEMBL1154461, “6-Substituted 2-oxo-2H-1-benzopyran-3-carboxylic acid derivatives in a new approach of the treatment of cancer cell invasion and metastasis” (2008).
